Here are results for eleven molecules from ChEMBL document CHEMBL1154512, “PA-824 kills nonreplicating Mycobacterium tuberculosis by intracellular NO release” (2008).

≈ marks a conversion by molar mass, not a printed value.

In experiment [1] the test system is Mycobacterium tuberculosis. As to the kind of experiment: Mycobactericidal activity against Mycobacterium tuberculosis H37Rv assessed as minimum anaerobicidal concentration required for 1 log reduction in bacterial numbers after 1 week under hypoxic non replicating condition. It counts as functional. Put shortly:
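Mtb adapted to hypoxia was exposed to compound for 1 week. MAC taken as the micromolar concentration giving a 1 log drop in bacterial numbers.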

For experiment [2], the system named is Mycobacterium tuberculosis. Nature of the experiment: Bactericidal activity against Mycobacterium tuberculosis H37Rv under aerobic condition by broth dilution method. It counts as functional. Summed up:
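MIC taken as the micromolar concentration inhibiting 99% of growth of an Mtb inoculum.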

The target of experiment [3] is Deazaflavin-dependent nitroreductase (Mycobacterium tuberculosis) (UniProt P9WP15). Nature of the experiment: Ratio of Kcat to Km for Mycobacterium tuberculosis Rv3547 expressed in Escherichia coli co-transfected with maltose-binding fusion protein. Summed up: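 Ddn (Rv3547) expressed in E. coli as a maltose-binding protein fusion and purified on amylose resin. Activity followed as time- and enzyme-dependent reoxidation of reduced F420 (F420H2), with the nitroimidazole as substrate. Kinetic values given as kcat/Km (min–1 μM–1).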

The target is the same in experiment [4]. As to the kind of experiment: Binding affinity to Mycobacterium tuberculosis Rv3547 assessed as nitrous acid production by Griess method in presence of cofactor F420H2. Summed up: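 Purified Ddn incubated with the nitroimidazole and F420H2. Reduction monitored as nitrite formation, read with Griess reagent.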

Chain of Deazaflavin-dependent nitroreductase (Mycobacterium tuberculosis) (P9WP15 whole entry, the tested form may be a part): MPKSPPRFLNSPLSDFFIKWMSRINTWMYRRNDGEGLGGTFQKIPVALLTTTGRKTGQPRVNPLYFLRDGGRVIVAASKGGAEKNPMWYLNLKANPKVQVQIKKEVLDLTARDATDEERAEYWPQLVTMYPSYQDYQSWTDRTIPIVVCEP

`O=[N+]([O-])c1cn2c(n1)OC[C@@H](NCc1ccc(OCc3ccc(OC(F)(F)F)cc3)cc1)C2`: in experiment [1], the Activity was 2.1 µM. Moreover, the MIC99 in experiment [2] worked out at 0.16 µM (≈ 0.0743 µg/mL).
The matching figures for `O=[N+]([O-])c1cn2c(n1)OC[C@@H](NCc1ccc(OC(F)(F)F)cc1)C2`: 8 µM and 0.4 µM (≈ 0.143 µg/mL).
The matching figures for `O=CN1CC(OCc2ccc(OC(F)(F)F)cc2)Cn2cc([N+](=O)[O-])nc21` (single isomer, unassigned): 31 µM and 6.3 µM (≈ 2.43 µg/mL).
As to `O=[N+]([O-])c1cn2c(n1)NC[C@@H](OCc1ccc(OC(F)(F)F)cc1)C2`, in experiment [1], the Activity was determined as 130 µM. This molecule also came in with an MIC99 in experiment [2] of 0.8 µM (≈ 0.287 µg/mL).
The matching figures for `O=[N+]([O-])c1cn2c(n1)OC[C@@H](NCCCc1ccc(OC(F)(F)F)cc1)C2`: 3.1 µM and 0.08 µM (≈ 0.0309 µg/mL).
For `O=[N+]([O-])c1cn2c(n1)OC[C@H](OCc1ccc(OC(F)(F)F)cc1)C2`, in experiment [1], the Activity is 250 µM. Further, the Ratio in experiment [3] is 0.016. Moreover, in experiment [2], the MIC99 amounted to 110 µM (≈ 39.5 µg/mL).
As for `O=[N+]([O-])c1cn2c(n1)OC[C@@H](NCCCCc1ccc(OC(F)(F)F)cc1)C2`, the Activity in experiment [1] amounted to 8.1 µM. In addition, in experiment [2], the MIC99 turned out to be 0.04 µM (≈ 0.016 µg/mL).
For `O=[N+]([O-])c1cn2c(n1)OC[C@@H](OCc1ccc(OC(F)(F)F)cc1)C2` [PRETOMANID], the Activity is 12 µM in experiment [1] and “Dose-dependent effect” in experiment [4]. In addition, the Ratio in experiment [3] was 0.145. The MIC99 in experiment [2] turned out to be 0.8 µM (≈ 0.287 µg/mL).
Regarding `O=[N+]([O-])c1cn2c(n1)OC[C@@H](NCCc1ccc(OC(F)(F)F)cc1)C2`, the Activity in experiment [1] is 2 µM. This molecule showed an MIC99 in experiment [2] of 0.04 µM (≈ 0.0149 µg/mL).
The matching figures for `CCCCc1ccc(CN[C@@H]2COc3nc([N+](=O)[O-])cn3C2)cc1`: 75 µM and 0.78 µM (≈ 0.258 µg/mL).
The matching figures for `O=[N+]([O-])c1cn2c(n1)SC[C@@H](OCc1ccc(OC(F)(F)F)cc1)C2`: 25 µM and 1.2 µM (≈ 0.45 µg/mL).
